What was measured:
MCF7 [1] = assay: Cytotoxic activity in human MCF7 cells by sulforhodamine B assay; format: functional
In short: (§1)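 Cell lines grown in D-MEM with 10% (v/v) FBS, 100 U/mL penicillin G and 100 μg/mL streptomycin at 37 °C, 5% CO2, 95% humidity. Cytotoxicity was measured by the Skehan method. CC50 was taken as the concentration that reduces cell growth by 50%. Docetaxel served as positive control, and each test was run in triplicate.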

MDA-MB-231 [2] = assay: Cytotoxic activity in human MDA-MB-231 cells by sulforhodamine B assay; format: functional; in short: as §1
KB [3] = assay: Antiproliferative activity in human KB cells by sulforhodamine B assay; format: functional, cell-based
In short: (§2)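 Cells grown in D-MEM with 10% (v/v) FBS, 100 U/mL penicillin G and 100 μg/mL streptomycin, at 37 °C under 5% CO2 and 95% humidity. Cytotoxic and antiproliferative effects were measured by the sulforhodamine B method of Skehan et al. CC50 (cytotoxic) or IC50 (antiproliferative) is the concentration giving 50% growth reduction. Docetaxel was the positive control. Triplicate tests.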

SiHa [4] = assay: Cytotoxic activity in human SiHa cells by sulforhodamine B assay; format: functional; in short: as §1
DU-145 [5] = assay: Cytotoxic activity in human DU145 cells by sulforhodamine B assay; format: functional; in short: as §1
[6] = Cytotoxic activity in African green monkey Vero cells by sulforhodamine B assay; format: cell-based; settings: chlorocebus sabaeus; in short: as §2
HeLa [7] = assay: Cytotoxic activity in human HeLa cells by sulforhodamine B assay; format: functional; in short: as §1
HeLa [8] = assay: Antiproliferative activity in human HeLa cells by sulforhodamine B assay; format: functional, cell-based; in short: as §2
HEK293 = assay: Antiproliferative activity in HEK293 cells by sulforhodamine B assay; format: cell-based; settings: Homo sapiens; in short: as §2
KB [9] = assay: Cytotoxic activity in human KB cells by sulforhodamine B assay; format: functional; in short: as §1
[10] = Cytotoxic activity in HEK293 cells by sulforhodamine B assay; format: cell-based; settings: human; in short: as §2
SiHa [11] = assay: Antiproliferative activity in human SiHa cells by sulforhodamine B assay; format: functional, cell-based; in short: as §2
MCF7 [12] = assay: Antiproliferative activity in human MCF7 cells by sulforhodamine B assay; format: functional, cell-based; in short: as §2
HEp-2 [13] = assay: Antiproliferative activity in human Hep2 cells by sulforhodamine B assay; format: functional, cell-based; in short: as §2
DU-145 [14] = assay: Antiproliferative activity in human DU145 cells by sulforhodamine B assay; format: functional, cell-based; in short: as §2
HEp-2 [15] = assay: Cytotoxic activity in human Hep2 cells by sulforhodamine B assay; format: functional; in short: as §1
Vero = assay: Antiproliferative activity in African green monkey Vero cells by sulforhodamine B assay; format: cell-based; settings: Chlorocebus sabaeus; in short: as §2
MDA-MB-231 [16] = assay: Antiproliferative activity in human MDA-MB-231 cells by sulforhodamine B assay; format: functional, cell-based; in short: as §2
[17] = Selectivity index, ratio of cytotoxic CC50 for African green monkey Vero cells to cytotoxic CC50 for human HeLa cells; format: toxicity; settings: Vero cells versus HeLa cells, read-out: Selectivity Index
In short: (§3)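 Selectivity index for harmfulness to normal cells: the normal-cell (Vero or HEK293) CC50 or IC50 over the cancer-cell value from the same assay type. Each value is from sulforhodamine B growth-reduction tests done in triplicate in D-MEM/10% FBS at 37 °C, 5% CO2.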

[18] = Selectivity index, ratio of antiproliferative IC50 for African green monkey Vero cells to antiproliferative IC50 for human HeLa cells; format: toxicity; settings: Vero cells versus HeLa cells, read-out: Ratio IC50; in short: as §3
[19] = Selectivity index, ratio of antiproliferative IC50 for African green monkey Vero cells to antiproliferative IC50 for human MCF7 cells; format: toxicity; settings: Vero cells versus MCF7 cells, read-out: Ratio IC50; in short: as §3
[20] = Selectivity index, ratio of antiproliferative IC50 for African green monkey Vero cells to antiproliferative IC50 for human SiHa cells; format: toxicity; settings: Vero cells versus SiHa cells, read-out: Ratio IC50; in short: as §3
[21] = Selectivity index, ratio of cytotoxic CC50 for African green monkey Vero cells to cytotoxic CC50 for human SiHa cells; format: toxicity; settings: Vero cells versus SiHa cells, read-out: Selectivity Index; in short: as §3
[22] = Selectivity index, ratio of cytotoxic CC50 for African green monkey Vero cells to cytotoxic CC50 for human MCF7 cells; format: toxicity; settings: Vero cells versus MCF7 cells, read-out: Selectivity Index; in short: as §3
[23] = Selectivity index, ratio of antiproliferative IC50 for African green monkey Vero cells to antiproliferative IC50 for human Hep2 cells; format: toxicity; settings: Vero cells versus Hep2 cells, read-out: Ratio IC50; in short: as §3
[24] = Selectivity index, ratio of antiproliferative IC50 for African green monkey Vero cells to antiproliferative IC50 for human KB cells; format: toxicity; settings: Vero cells versus KB cells, read-out: Ratio IC50; in short: as §3
[25] = Selectivity index, ratio of cytotoxic CC50 for African green monkey Vero cells to cytotoxic CC50 for human KB cells; format: toxicity; settings: Vero cells versus KB cells, read-out: Selectivity Index; in short: as §3
[26] = Selectivity index, ratio of cytotoxic CC50 for African green monkey Vero cells to cytotoxic CC50 for human MDA-MB-231 cells; format: toxicity; settings: Vero cells versus MDA-MB-231 cells, read-out: Selectivity Index; in short: as §3
[27] = Selectivity index, ratio of cytotoxic CC50 for African green monkey Vero cells to cytotoxic CC50 for human DU145 cells; format: toxicity; settings: Vero cells versus DU145 cells, read-out: Selectivity Index; in short: as §3
[28] = Selectivity index, ratio of cytotoxic CC50 for African green monkey Vero cells to cytotoxic CC50 for human Hep2 cells; format: toxicity; settings: Vero cells versus Hep2 cells, read-out: Selectivity Index

| SMILES | CC50 (MCF7 [1]) | CC50 (MDA-MB-231 [2]) | IC50 (KB [3]) | CC50 (SiHa [4]) | CC50 (DU-145 [5]) | CC50 [6] | CC50 (HeLa [7]) | IC50 (HeLa [8]) | IC50 (HEK293) | CC50 (KB [9]) | CC50 [10] | IC50 (SiHa [11]) | IC50 (MCF7 [12]) | IC50 (HEp-2 [13]) | IC50 (DU-145 [14]) | CC50 (HEp-2 [15]) | IC50 (Vero) | IC50 (MDA-MB-231 [16]) | selectivity ratio [20] | selectivity ratio [22] | other results |
| --- | --- | --- | --- | --- | --- | --- | --- | --- | --- | --- | --- | --- | --- | --- | --- | --- | --- | --- | --- | --- | --- |
| C=C(C)[C@@H]1CC[C@]2(C(=O)O)CC[C@]3(C)[C@H](CC[C@@H]4[C@@]5(C)CCC(=O)C(C)(C)[C@@H]5CC[C@]43C)[C@@H]12 [BETUNOLIC ACID] | > 500 µM | 60.9 µM | > 500 µM | 117 µM | 139 µM | > 500 µM | > 500 µM | > 500 µM | > 500 µM | > 500 µM | > 500 µM | > 500 µM | > 500 µM | > 500 µM | > 500 µM | > 500 µM | > 500 µM | > 500 µM |  |  |  |
| C=C(C)[C@@H]1CC[C@]2(C(=O)O)CC[C@]3(C)[C@H](CC[C@@H]4[C@@]5(C)CC[C@@H](O)C(C)(C)[C@@H]5CC[C@]43C)[C@@H]12 [EPIBETULINIC ACID] | 154 µM | > 500 µM | > 500 µM | 113 µM | > 500 µM | 107 µM | 118 µM | 91.8 µM | > 500 µM | > 500 µM | > 500 µM | 117 µM | 91.6 µM | > 500 µM | > 500 µM | > 500 µM | 117 µM | > 500 µM | 1 | 0.7 | selectivity ratio [17]: 0.9; selectivity ratio [18]: 1.3; selectivity ratio [19]: 1.2; selectivity ratio [21]: 0.9 |
| C=C(C)[C@@H]1CC[C@]2(CO)CC[C@]3(C)[C@H](CC[C@@H]4[C@@]5(C)CCC(=O)C(C)(C)[C@@H]5CC[C@]43C)[C@@H]12 [BETULONE] | > 500 µM | 136 µM | > 500 µM | 197 µM | 102 µM | > 500 µM | 136 µM | > 500 µM | > 500 µM | > 500 µM | > 500 µM | > 500 µM | > 500 µM | > 500 µM | > 500 µM | > 500 µM | > 500 µM | > 500 µM |  |  |  |
| C=C(C)[C@@H]1CC[C@]2(C(=O)O)CC[C@]3(C)[C@H](CC[C@@H]4[C@@]5(C)CC[C@@H](O)[C@](C)(CO)[C@@H]5CC[C@]43C)[C@@H]12 | 31.7 to 98.5 µM | 71.2 to 91.1 µM | 12.5 to 500 µM | 20.3 to 110 µM | 53.1 to 97.2 µM | > 500 µM | 120 to 153 µM | > 500 µM | 95.5 to 500 µM | 24.1 to 500 µM | 95.8 to 500 µM | 57.8 to 500 µM | 48.9 to 500 µM | 75.2 to 500 µM | > 500 µM | > 500 µM | > 500 µM | 169 to 500 µM | 1.6 | 3 | selectivity ratio [23]: 1.3; selectivity ratio [19]: 1.9; selectivity ratio [24]: 18.3; selectivity ratio [21]: 4.7; selectivity ratio [25]: 18.3; selectivity ratio [26]: 1.3; selectivity ratio [27]: 1.8 |
| CC1(C)CC[C@]2(C(=O)O)CC[C@]3(C)C(=CC[C@@H]4[C@@]5(C)CC[C@H](O)C(C)(C)[C@@H]5CC[C@]43C)[C@@H]2C1 [OLEANOLIC_ACID] | > 500 µM | 106 µM | > 500 µM | 109 µM | 65.6 µM | > 500 µM | > 500 µM | 204 µM | > 500 µM | > 500 µM | > 500 µM | 110 µM | > 500 µM | > 500 µM | 124 µM | > 500 µM | > 500 µM | 134 µM |  |  |  |
| C=C(C)[C@@H]1CC[C@]2(C)CC[C@]3(C)[C@H](CC[C@@H]4[C@@]5(C)CCC(=O)C(C)(C)[C@@H]5CC[C@]43C)[C@@H]12 [LUPENONE] | > 500 µM | > 500 µM | > 500 µM | > 500 µM | > 500 µM | > 500 µM | > 500 µM | > 500 µM | > 500 µM | > 500 µM | > 500 µM | > 500 µM | > 500 µM | > 500 µM | > 500 µM | > 500 µM | > 500 µM | > 500 µM |  |  |  |
| C=C(C)[C@@H]1CC[C@]2(C(=O)O)CC[C@]3(C)[C@H](CC[C@@H]4[C@@]5(C)CC[C@H]6OC(C)(C)OC[C@]6(C)[C@@H]5CC[C@]43C)[C@@H]12 | 84.6 µM | > 500 µM | 16.4 µM | > 500 µM | > 500 µM | > 500 µM | > 500 µM | > 500 µM | 656 µM | 10.2 µM | 420 µM | 58.2 µM | > 500 µM | > 500 µM | > 500 µM | 32.4 µM | > 500 µM | > 500 µM | 11.3 | 5 | selectivity ratio [28]: 13; selectivity ratio [24]: 39.9; selectivity ratio [25]: 41 |
| C=C(C=O)[C@@H]1CC[C@]2(C(=O)O)CC[C@]3(C)[C@H](CC[C@@H]4[C@@]5(C)CC[C@@H](O)[C@](C)(CO)[C@@H]5CC[C@]43C)[C@@H]12 | > 500 µM | 106 µM | > 500 µM | 92.2 µM | 52.6 µM | > 500 µM | 182 µM | 106 µM | > 500 µM | > 500 µM | > 500 µM | 127 µM | > 500 µM | > 500 µM | 89.7 µM | > 500 µM | > 500 µM | 123 µM |  |  |  |
| C=C(C)[C@@H]1CC[C@]2(CO)CC[C@]3(C)[C@H](CC[C@@H]4[C@@]5(C)CC[C@H](O)C(C)(C)[C@@H]5CC[C@]43C)[C@@H]12 [BETULIN] | > 500 µM | > 500 µM | > 500 µM | > 500 µM | 162 µM | > 500 µM | > 500 µM | > 500 µM | > 500 µM | > 500 µM | > 500 µM | > 500 µM | > 500 µM | > 500 µM | 137 µM | > 500 µM | > 500 µM | > 500 µM |  |  |  |
